# Screening data: PubChem BioAssay, several laboratories
# Vif imaging: blocks HIV Vif function | HEK293T cells, Vif self-association by quenched fluorescence, imaging, 24 h | inhibition, % at 7.49 µM | 0.35% of 340,000 active; in the data active = inhibition above about 50%, passing the limit was not always enough; inconclusive = no clear call, values can overlap the other calls; inactive = below about 31%
# Rce1 inhib: inhibitors of yeast Ras-converting enzyme. calls only. 0.27% of 290,000 active. yeast membranes, quenched prenylated peptide cleavage fluorescence. Q03530;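 active = fall in fluorescence gain of 50% or more versus controls, with final raw signal at or below 3038400; inconclusive = same 50% fall but final raw signal above 3038400; inactive = fall in fluorescence gain under 50%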;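 note: plate controls were neutral control wells for no effect and wells lacking membranes for full effect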
# Target sequence (Q03530 whole entry, looked up): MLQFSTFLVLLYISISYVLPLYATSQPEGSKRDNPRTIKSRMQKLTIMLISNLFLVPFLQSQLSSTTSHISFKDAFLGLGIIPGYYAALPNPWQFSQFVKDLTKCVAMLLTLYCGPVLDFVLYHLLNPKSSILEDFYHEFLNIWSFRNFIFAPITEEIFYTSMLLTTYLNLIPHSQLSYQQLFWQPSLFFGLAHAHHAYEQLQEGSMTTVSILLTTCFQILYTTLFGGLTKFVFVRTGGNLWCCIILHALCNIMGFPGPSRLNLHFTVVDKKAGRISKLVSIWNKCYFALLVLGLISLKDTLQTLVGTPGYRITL
# Runt-CBFb FRET: blocks binding of human RUNX1 Runt domain to CBFb; 0.46% of 220,000 active; inhibition, % at 20 µM; Cerulean-Runt/Venus-CBFb FRET ratio 530/480, 1 h; Q01196+Q13951;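 active = inhibition over about 50% at 20 µM in the single-dose screen, limit read from the data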;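 note: 0% = DMSO wells and 100% = excess unlabeled CBFb competitor control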
#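 test system = Cerulean-Runt domain fusion protein, energy donor | probe or stimulus = Venus-CBFb binding partner, 100 nM | incubation = two 1 h room-temperature incubations shielded from light | detection = fluorescence energy transfer, 422 nm excitation, 530/480 nm emission | measure = loss of energy transfer signal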
# Runt-SMMHC FRET: inhibitors of human RUNX1 Runt domain binding to CBFb-SMMHC. inhibition, % at 20 µM. 0.74% of 220,000 active. Q01196+Q13951. Cerulean-Runt/Venus-CBFb-SMMHC FRET ratio 530/480, 1 h;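 active = mean inhibition across duplicate retests at 20 µM reaching about 50%, limit read from the data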;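 note: 0% = DMSO wells and 100% = wells with excess untagged CBFb-SMMHC; inhibitors lower the FRET ratio by blocking Runt binding to CBFb-SMMHC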
# RanGTP-Impb inh: inhibitors of RanGTP-importin-beta interaction, primary screen, biochemical, FRET, CFP-Ran, YFP-importin-beta, homogeneous; inhibition, % (concentration not given with the values); 1.1% of 300,000 active; cell-free CFP-Ran/YFP-importin-beta FRET ratio;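 active = more than half of the replicate wells show a fall in the fluorescence ratio signal beyond about 16%, limit read from the data, passing the limit was not always enough; inconclusive = exactly half of the replicate wells pass the set limit; inactive = fewer than half of replicates pass the limit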;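 note: 0% = DMSO wells and 100% = Ran loaded with GDP instead of GTP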
# The depositor's hits bear a star; i = inactive; ? = inconclusive; nt = not tested or not shown; + = active, no number. An excerpt weighted towards active compounds, which were near 1.7% of everything screened.
SMILES,Vif imaging,Rce1 inhib,Runt-CBFb FRET,Runt-SMMHC FRET,RanGTP-Impb inh
COc1ccc(CCn2c(=N)c(C(=O)NC3CCCC3)cc3c(=O)n4ccccc4nc32)cc1OC,1,i,nt,nt,3
Cc1ccc(S(=O)(=O)N2CCN(C(=O)c3n[nH]c(=O)c4ccccc34)CC2)c(C)c1,53*,nt,nt,nt,nt
O=C(N1CCN(c2ncccn2)CC1)C12CC3CC(CC(C3)C1)C2,-3,i,nt,nt,0
O=C1COc2ccc3ccccc3c21,-2,i,nt,nt,4
CN(C)S(=O)(=O)c1cccc(NC(=O)CO/N=C(\N)c2ccccc2)c1,0,i,nt,nt,-1
Nc1ncnc2c1ncn2[C@@H]1O[C@H](COP(=O)(O)O)[C@@H](O)[C@H]1O,106*,i,nt,nt,2
CCOC(=O)CSc1nc(N2CCOCC2)c2c(c1C#N)CC(C)(C)N(C)C2,17,i,60*,84*,19*
CC1CCC/C(=N\NC(=S)Nc2ccccc2)C1 (stereo unspecified),11,i,-2,2,-1
Cc1cc(C(F)(F)F)nc(SCCN2CCCCC2)c1C#N,-2,i,nt,nt,2
CC1(C)CCCN(C(=O)c2coc(=O)c(Br)c2)C1,nt,+,1,-3,2
CC(C)OP(=O)(OC(C)C)C(C)NC(=O)Cc1ccccc1 (stereo unspecified),4,i,-1,-2,?
O=S(=O)(c1ccc(Cl)cc1)N1c2ccccc2Oc2nc3ccccc3nc21,nt,i,-5,10,4
Oc1[nH]c(=S)sc1/C=C1\C(c2ccccc2)=Nc2ccccc21,69*,i,-30,-69,?
CC1CCN(CC(=O)c2cccs2)CC1,2,i,-2,-2,-2
Cc1cccc(-c2cc3nc(-c4ccccc4)cc(N4CCC5(CC4)OCCO5)n3n2)c1,-8,+,-1,9,5
C/C(=N\NC(=O)CC#N)c1cc2ccc(O)cc2oc1=O,-5,i,20,92*,2
Cc1ccc(CNC(=O)c2cc3c(=O)n4ccccc4nc3n(CC3CCCO3)c2=N)cc1 (stereo unspecified),2,?,18,63*,-10
Cc1ccc(SCc2c(C(=O)N/N=C/c3ccccc3)nnn2-c2nonc2N)cc1,-7,+,-1,-2,7
O=C(Nc1ccc2nc(-c3ccco3)c(-c3ccco3)nc2c1)NC1CC1,21,i,-17,-67,62*
CSc1nc(N)n2nccc2n1,1,nt,nt,nt,nt
Oc1ccc(C=NNc2nc3ccccc3s2)c(O)c1,-18,nt,nt,nt,nt
COc1ccc(S(=O)(=O)NCCc2cn3nc(C)c(C)nc3n2)cc1,-13,i,nt,nt,?
Cc1csc(NC(=O)CSc2nc(=O)n(CCN(C)C)c3c2CCCC3)n1,2,i,nt,nt,-1
CCOc1ccc(N2CC(C(=O)NCCCc3ccccc3)CC2=O)cc1 (stereo unspecified),-3,nt,nt,nt,nt
CCOc1ccc2nc(NCCNC(=O)C(C)C)c(C)cc2c1,16,i,23,0,-2
SMILES,Vif imaging,Rce1 inhib,Runt-CBFb FRET,Runt-SMMHC FRET,RanGTP-Impb inh
CN(CC(=O)Nc1ccc(Cl)cc1)C(=O)CCc1c[nH]c2ccccc12,-9,i,nt,nt,-4
CC1CCc2nc3ccc(S(=O)(=O)N4CCC(C(=O)NCc5ccccc5Cl)CC4)cc3c(C(=O)O)c2C1 (stereo unspecified),6,i,nt,nt,22*
Cc1cc(NC(=O)c2ccccc2)c(Cl)cc1N,116*,i,1,-3,-7
Cc1nc(N)c(C#N)c(-c2cccnc2)c1-c1ccccc1,13,i,nt,nt,-2
Cc1ccccc1-c1ccc(/C=C2/SC(N3CCOCC3)=NC2=O)o1,-9,i,-21,-42,20*
COc1ccc(CCNS(=O)(=O)c2ccc(Br)cc2)cc1OC,-2,i,nt,nt,-3
Cc1cc(=O)oc2cc3c(cc12)OCCN3,nt,i,10,44,97*
Cc1cc(C(=O)NN)c2cc(Br)ccc2n1,-4,i,2,-1,4
COC(=O)c1ccc2nc(Nc3nc4c(F)cc(F)cc4s3)sc2c1,-1,i,42,69,71*
Cc1c(C)c(C)c(S(=O)(=O)NCCC(=O)N2CCN(Cc3ccc(C#N)cc3)CC2)c(C)c1C,-2,nt,nt,nt,nt
CC1CCCCC1NC(=O)CO/N=C/c1ccccc1OC(F)F (stereo unspecified),91*,i,-13,-2,-3
NC(=O)CC(NC(=O)c1ccc(Br)cc1)c1ccc(NC2CCCCCC2)c([N+](=O)[O-])c1 (stereo unspecified),70*,i,nt,nt,-7
COc1ccccc1N1CCN(CC(O)COc2c(OC)cccc2OC)CC1 (stereo unspecified),10,i,-1,1,24*
CC1=C(/C=C/C(C)=C/C=C/C(C)=C/C(=O)O)C(C)(C)CCC1,65*,i,-1,1,-4
Cc1nn(-c2ccccc2)c2c1P(=O)(O)/C(=C1\N(C)c3ccccc3C1(C)C)C=N2,2,i,-47,-63,29*
Oc1cccc(Nc2nc(O)c(/C=C3\C=Nc4ccccc43)s2)c1,57*,nt,-40,-114,nt
CCc1nc2c(OCC(=O)C(C)(C)C)cccn2c1N(C=O)CC(=O)N(C)C,2,nt,nt,nt,nt
Cc1ccccc1-c1nnc(SCC(=O)NC2CCCC2)o1,-7,i,nt,nt,3
CC(=O)Nc1ccc(C(=O)OCC(=O)NCc2ccc3c(c2)OCO3)cc1,9,nt,nt,nt,nt
N#Cc1c(-c2ccc(Cl)cc2)c2c([nH]c1=O)-c1ccccc1OC2,0,i,89*,82*,68*
O=c1[nH]c(C(Cl)Cl)nc2sc3c(c12)CCN(Cc1ccccc1)C3,5,i,54*,nt,37*
COc1ccccc1/C=C/C=N/NC(=O)CN1CCN(S(=O)(=O)c2ccc(C)cc2)CC1,-6,+,-4,1,3
COc1ccc(-c2cc(-c3ccc(O)cc3)nc(N)c2C#N)cc1,-3,i,nt,nt,-1
NC(=O)c1c(NC(=O)c2c(F)cccc2F)sc2c1CCN(Cc1ccccc1)C2,0,i,nt,nt,163*
CCOCCCNC(=S)NCCCNc1nc2ccc(C)cc2cc1C#N,nt,i,93*,89*,nt
SMILES,Vif imaging,Rce1 inhib,Runt-CBFb FRET,Runt-SMMHC FRET,RanGTP-Impb inh
Cc1nn2c(COc3ccc(NC(=O)c4ccccc4Cl)cc3)nnc2c2ccccc12,99*,i,0,0,-2
O=C(COc1ccc(S(=O)(=O)N2CCOCC2)cc1)NC1CC1,52*,nt,nt,nt,2
COCC(=O)/C=C1\Sc2ccccc2N1C,-3,i,11,-3,3
CN(C)CCNC(=S)Nc1ccccc1Cl,65*,i,0,1,3
O=C(O)C(=Cc1cccc([N+](=O)[O-])c1)c1ccccc1,4,nt,nt,nt,nt
CCCCCCc1cc2cc(/C(N)=N/NC(=O)c3ccncc3)c(=O)oc2cc1O,3,nt,nt,nt,nt
CCCCNC(=O)CSc1nnc(-c2cccc(S(=O)(=O)N3CCOCC3)c2)o1,1,nt,nt,nt,nt
CC1=C(C(=O)Nc2ccccn2)C(c2cn(C)nc2C)C2=C(CCCC2=O)N1 (stereo unspecified),-1,nt,10,34,?
